Results reported in PMC5473336 (Journal of medicinal chemistry, 2016).
“Also recorded” adds a separate entry of the source. Where two headings read alike, the source gives them in different places.

Key:
[1] = Stability on exposure to air; type: physicochemical; conditions: room temperature; oxidizes to compound 8
293-DR-GFP cells [2] = test: DR-GFP assay of cellular HR activity; type: cell-based, human; conditions: 24 h, relative to 1 and 8
RAD51 [3] = biological target: T1, RAD51 (Homo sapiens, UniProt Q06609); test: Fluorescence polarization-based RAD51-DNA binding assay; conditions: for ssDNA binding IC50: Stim: compound is a stimulator
T1 sequence (Q06609 1-339): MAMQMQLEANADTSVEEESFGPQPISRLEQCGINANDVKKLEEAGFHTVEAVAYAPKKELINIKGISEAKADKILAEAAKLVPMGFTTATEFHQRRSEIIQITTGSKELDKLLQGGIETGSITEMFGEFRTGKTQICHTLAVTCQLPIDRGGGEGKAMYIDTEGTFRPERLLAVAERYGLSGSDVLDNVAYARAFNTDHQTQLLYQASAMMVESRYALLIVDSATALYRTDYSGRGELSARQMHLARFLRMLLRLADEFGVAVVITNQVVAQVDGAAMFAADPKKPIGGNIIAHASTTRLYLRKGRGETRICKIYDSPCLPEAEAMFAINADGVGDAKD

RAD51 [4] = biological target: T1, RAD51; test: Gel-based D-loop assay; type: biochemical
[5] = biological target: T2, S. cerevisiae Rad51 and Rad52 proteins (Saccharomyces cerevisiae, UniProt P25454); test: Gel-based D-loop assay with yeast recombinase; type: biochemical; conditions: selectivity versus human RAD51
T2 sequence (P25454 1-400): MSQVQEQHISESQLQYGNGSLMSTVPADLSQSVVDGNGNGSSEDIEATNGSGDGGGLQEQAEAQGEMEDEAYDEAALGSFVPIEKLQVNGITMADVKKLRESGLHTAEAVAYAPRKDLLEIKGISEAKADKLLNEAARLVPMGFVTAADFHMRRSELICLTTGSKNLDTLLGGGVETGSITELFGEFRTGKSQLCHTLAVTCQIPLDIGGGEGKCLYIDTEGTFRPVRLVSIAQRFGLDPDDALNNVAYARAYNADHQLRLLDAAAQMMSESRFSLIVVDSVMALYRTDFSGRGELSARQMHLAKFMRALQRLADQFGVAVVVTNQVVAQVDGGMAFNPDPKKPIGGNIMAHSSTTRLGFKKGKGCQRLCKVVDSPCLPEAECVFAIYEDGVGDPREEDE

E. coli RecA protein = E. coli RecA protein (Escherichia coli, UniProt P0A7G6); test: Gel-based D-loop assay with bacterial recombinase; type: biochemical; conditions: selectivity versus human RAD51
293-DR-GFP cells [6] = test: RAD51 cytological focus formation after irradiation; type: cell-based, human; conditions: IR-induced, 8 h time course
[7] = tested on: U2OS, PC-3, and MCF-7 tumor cell lines; test: Clonogenic survival assay after ionizing radiation; type: cell-based; conditions: compound given immediately after irradiation, for the duration of outgrowth
Procedure, shortened: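 X-ray irradiation at 1.5 Gy/min of subconfluent flask cultures, then trypsinized and seeded at 1000–1500 cells/well in complete medium with 0.5% DMSO plus compound at the indicated dose. Grown 7–11 days until colonies reached at least 50 cells, then fixed and stained in 6% glutaraldehyde + 0.5% crystal violet. Colonies counted automatically. PC-3 kept in DMEM:F12 (1:1), 10% FCS, penicillin/streptomycin.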

293-SA-GFP cells [8] = test: Single-strand annealing; type: cell-based, human; conditions: concentration range that inhibits HR, 24 h post-transfection
Procedure, shortened: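 Cells electroporated in Opti-MEM with 37.5 μg/mL I-SceI plasmid (pCBASce) or empty pCAGGS vector at 325 V, 975 μF. Then seeded in complete DMEM + 0.5% DMSO with compound and grown out 24 h. Harvested into PBS with 1 μg/mL 7-AAD for flow cytometry, gating out dead/apoptotic cells by size, shape and 7-AAD. Read-out is the GFP-positive fraction of live cells; three replicates, standard error.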

293-SA-GFP cells [9] = conditions: previously demonstrated; cited from earlier work
RAD51 [10] = conditions: cited from earlier work
human cells = conditions: following irradiation; cited from earlier work
RAD51 [11] = conditions: cited from earlier work; remark: listed apart in the source

E. coli RecA protein, sequence (P0A7G6 whole entry): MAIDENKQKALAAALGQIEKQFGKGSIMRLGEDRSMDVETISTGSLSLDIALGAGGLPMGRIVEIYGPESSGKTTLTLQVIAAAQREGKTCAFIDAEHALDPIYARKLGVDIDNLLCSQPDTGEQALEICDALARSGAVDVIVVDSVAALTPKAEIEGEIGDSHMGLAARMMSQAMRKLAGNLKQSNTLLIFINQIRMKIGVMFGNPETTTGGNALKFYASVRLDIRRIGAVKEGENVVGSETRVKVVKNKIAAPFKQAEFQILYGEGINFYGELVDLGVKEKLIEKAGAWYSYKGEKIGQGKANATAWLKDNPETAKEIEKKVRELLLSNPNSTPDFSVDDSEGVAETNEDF

| influence on RAD51-ssDNA binding (in words) (RAD51 [3]) | ssDNA binding IC50 (RAD51 [3]) | D-loop inhibitory activity (in words) (RAD51 [4]) | SMILES | further results |
| --- | --- | --- | --- | --- |
| significant stimulatory activity | Stim | – | COc1ccc2c(c1)NC(c1ccc(N(C)C)cc1)c1cccn1-2 (racemic) [Compound 7, 4-(7-Methoxy-4,5-dihydropyrrolo[1,2-a][13]quinoxalin-4-yl)-N,N-dimethylaniline] | stability when exposed to air (in words) [1]: not stable; inhibitory activity in cell-based HR assay (in words) (293-DR-GFP cells [2]): comparable to that of 1 and 8; Emax (RAD51 [3]; read-out: ssDNA binding max effect, ↑ compound stimulates RAD51-ssDNA binding): 47 ± 33% |
| – | Stim | significantly decreased | FC(F)(F)Oc1ccc(-c2nc3ccccc3n3cccc23)cc1 [Compound 9e, 4-(4-(Trifluoromethoxy)phenyl)pyrrolo[1,2-a]quinoxaline] | – |
| modest influence | Stim | significantly decreased | c1ccc2c(c1)nc(-c1ccc(N3CCCC3)cc1)c1cccn12 [Compound 9i, 4-(4-(Pyrrolidin-1-yl)phenyl)pyrrolo[1,2-a]quinoxaline] | – |
| modest influence | Stim | weak | C1=C(c2nc3ccccc3n3cccc23)CCCC1 [Compound 11c, 4-(Cyclohex-1-en-1-yl)pyrrolo[1,2-a]quinoxaline] | – |
| modest influence | Stim | weak | c1ccc2c(-c3nc4ccccc4n4cccc34)cccc2c1 [Compound 11d, 4-(Naphthalen-1-yl)pyrrolo[1,2-a]quinoxaline] | – |
| modest effects | – | – | Nc1ccc(-c2nc3cc(O)ccc3n3cccc23)cc1 [Compound 12f, 4-(4-Aminophenyl)pyrrolo[1,2-a]quinoxalin-7-ol] | inhibitory activity in cell-based HR assay (in words) (293-DR-GFP cells [2]): comparable or slightly less inhibitory activity |
| only weakly influenced | Stim | – | CN(C)c1ccc(-c2nc3cc(O)ccc3n3cccc23)cc1 [Compound 12g, 4-(4-(Dimethylamino)phenyl)pyrrolo[1,2-a]quinoxalin-7-ol] | inhibitory activity in cell-based HR assay (in words) (293-DR-GFP cells [2]): comparable or slightly less inhibitory activity |
| – | Stim | nearly absent | CN(C)c1ccc(-c2nc3cc(F)ccc3n3cccc23)cc1 [Compound 12j, 4-(7-Fluoropyrrolo[1,2-a]quinoxalin-4-yl)-N,N-dimethylaniline] | – |
| – | Stim | nearly absent | CN(C)c1ccc(-c2nc3cc(F)c(F)cc3n3cccc23)cc1 [Compound 12m, 4-(7,8-Difluoropyrrolo[1,2-a]quinoxalin-4-yl)-N,N-dimethylaniline] | – |
| – | – | – | O=C1C(Cl)=C(N2CCOCC2)C(=O)N1c1ccc(Cl)c(Cl)c1 [RI-1] | effect on SSA activity (in words) (293-SA-GFP cells [9]): elevated levels of SSA activity |
| – | – | – | C[C@@]12CCC(=O)c3coc(c31)C(=O)c1cc3c(cc12)C(=O)C=CC3=O [halenaquinone] | RAD51 D-loop activity (in words) (RAD51 [10]): specifically inhibit D-loop formation; RAD51 D-loop activity (in words) (RAD51 [10]; listed as Halenaquinone): strongly inhibit; RAD51 foci at DSB sites in cells (in words) (human cells): inhibit the formation of RAD51 foci; also recorded: reduces the subnuclear appearance of RAD51 foci; RAD51 ssDNA binding activity (in words) (RAD51 [11]): sparing |

| SMILES | influence on RAD51-ssDNA binding (in words) (RAD51 [3]) | ssDNA binding IC50 (RAD51 [3]) | D-loop inhibitory activity (in words) (RAD51 [4]) | further results |
| --- | --- | --- | --- | --- |
| CCNc1ccc(-c2nc3ccccc3n3cccc23)cc1 [Compound 9h, N-Ethyl-4-(pyrrolo[1,2-a]quinoxalin-4-yl)aniline] | almost no impact | – | allow for D-loop inhibition | inhibition of D-loop activity of Saccharomyces cerevisiae Rad51 (in words) [5]: no significant inhibition; inhibition of D-loop activity of Escherichia coli RecA (in words) (E. coli RecA protein): no significant inhibition; appearance of RAD51 subnuclear foci in response to DNA damage (in words) (293-DR-GFP cells [6]): does not inhibit; sensitization of cancer cells to radiation, clonogenic survival (in words) [7]: significantly sensitizes; effect on SSA activity (in words) (293-SA-GFP cells [8]): does not stimulate SSA |
